In ChEMBL document CHEMBL1155539, “Discovery of 4-[1-[([1-[4-(trifluoromethyl)benzyl]-1H-indol-7-yl]carbonyl)amino]cyclopropyl]benzoic acid (MF-766), a highly potent and selective EP4 antagonist for treating inflammatory pain” (Bioorg Med Chem Lett, 2010):

How the values were obtained:
[1] = Elimination half life in Sprague-Dawley rat at 5 mg/kg, iv and 20 mg/kg, po; format: ADME, organism-based; settings: in vivo, read-out: beta t1/2 (converted)
In short: (§1)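 Sprague-Dawley rats dosed iv at 5 mg/kg and po at 20 mg/kg. The iv group was n = 2 males given the free acid in 60% PEG 200 at 1 mL/kg. PK parameters were derived from plasma levels.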

[2] = AUC (0 to 24 hrs) in Sprague-Dawley rat at 20 mg/kg, po; format: ADME, organism-based; design: time < 24 hr, dose 20 mg/kg, route oral; settings: plasma; in short: as §1
Prostacyclin receptor = Prostacyclin receptor (Homo sapiens, UniProt P43119); test: Displacement of [3H]iloprost from human prostanoid IP receptor expressed in HEK293-EBNA cells after 60 mins by scintillation counting; format: cell-based
Prostacyclin receptor, sequence (P43119 whole entry): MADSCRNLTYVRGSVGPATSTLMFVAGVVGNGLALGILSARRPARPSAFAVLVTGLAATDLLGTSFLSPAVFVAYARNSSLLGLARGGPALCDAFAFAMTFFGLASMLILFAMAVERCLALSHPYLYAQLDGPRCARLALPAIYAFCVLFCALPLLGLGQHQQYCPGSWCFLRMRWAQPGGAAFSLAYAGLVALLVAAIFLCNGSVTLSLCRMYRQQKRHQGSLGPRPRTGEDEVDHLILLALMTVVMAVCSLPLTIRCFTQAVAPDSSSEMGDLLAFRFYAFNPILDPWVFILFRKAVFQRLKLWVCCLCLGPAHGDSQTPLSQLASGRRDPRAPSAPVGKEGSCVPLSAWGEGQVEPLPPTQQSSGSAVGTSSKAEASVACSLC

[3] = Volume of distribution in Beagle dog at 1 mg/kg, iv and 4 mg/kg, po; settings: in vivo
[4] = Drug level in complete Freund's adjuvant challenged rat administered daily once 9 days after adjuvant challenge measured on day 18 after 2 hrs post dose; format: ADME, organism-based; settings: in vivo, read-out: Drug uptake
In short: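 In a separate rat AIA experiment with daily dosing, plasma drug levels were measured 2 h and 24 h after the final dose.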

[5] = target: Prostaglandin F2-alpha receptor (Homo sapiens, UniProt P43088); test: Displacement of [3H]PGF2alpha from human prostanoid FP receptor expressed in HEK293-EBNA cells after 60 mins by scintillation counting; format: cell-based
Prostaglandin F2-alpha receptor, sequence (P43088 whole entry): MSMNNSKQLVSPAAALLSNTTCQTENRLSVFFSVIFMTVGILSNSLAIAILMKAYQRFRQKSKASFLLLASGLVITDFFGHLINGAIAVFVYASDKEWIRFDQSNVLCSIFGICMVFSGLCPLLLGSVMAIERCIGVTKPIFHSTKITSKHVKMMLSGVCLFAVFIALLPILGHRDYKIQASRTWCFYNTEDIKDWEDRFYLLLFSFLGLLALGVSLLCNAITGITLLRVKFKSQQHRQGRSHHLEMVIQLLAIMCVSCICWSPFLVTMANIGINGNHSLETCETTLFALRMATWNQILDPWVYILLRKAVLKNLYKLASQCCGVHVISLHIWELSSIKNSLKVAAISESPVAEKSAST

Rattus norvegicus [6] = test: Antiinflammatory activity in rat assessed as inhibition of complete Freund's adjuvant-induced secondary paw swelling administered daily once 9 days after adjuvant challenge measured on day 18; format: functional
In short: (§2)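 Rat adjuvant-induced arthritis model with daily dosing in mg/kg/day. Dose groups were 0, 0.001, 0.01, 0.1 and 1 mg/kg, plus a non-AIA control group. Primary and secondary paw swelling were scored as % inhibition relative to vehicle-treated arthritic rats, and ED50 was estimated from the dose–response.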

[7] = Plasma clearance in Sprague-Dawley rat at 5 mg/kg, iv and 20 mg/kg, po; format: ADME, organism-based; in short: as §1
Hepatocyte [8] = test: Metabolic stability in rat hepatocytes; format: ADME, cell-based
Hepatocyte [9] = test: Oxidative metabolism in human hepatocytes assessed as protein covalent binding after 2 hrs; format: ADME, cell-based
In short: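 [3H]-labelled compound incubated with fresh rat or human hepatocytes for 2 h. Covalent protein binding was expressed as pmol-equiv/mg protein, and samples were checked for tritium loss by HPLC with radiometric detection.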

[10] = Volume of distribution in Sprague-Dawley rat at 5 mg/kg, iv and 20 mg/kg, po; format: ADME, organism-based; settings: in vivo; in short: as §1
Canis familiaris = test: Bioavailability in Beagle dog at 1 mg/kg, iv and 4 mg/kg, po; settings: in vivo
[11] = target: Prostaglandin E2 receptor EP4 subtype (Homo sapiens, UniProt P35408); test: Displacement of [3H]PGE2 from human prostanoid EP4 receptor expressed in HEK293-EBNA cells after 60 mins by scintillation counting in presence of 10% human serum; format: cell-based
Prostaglandin E2 receptor EP4 subtype, sequence (P35408 whole entry): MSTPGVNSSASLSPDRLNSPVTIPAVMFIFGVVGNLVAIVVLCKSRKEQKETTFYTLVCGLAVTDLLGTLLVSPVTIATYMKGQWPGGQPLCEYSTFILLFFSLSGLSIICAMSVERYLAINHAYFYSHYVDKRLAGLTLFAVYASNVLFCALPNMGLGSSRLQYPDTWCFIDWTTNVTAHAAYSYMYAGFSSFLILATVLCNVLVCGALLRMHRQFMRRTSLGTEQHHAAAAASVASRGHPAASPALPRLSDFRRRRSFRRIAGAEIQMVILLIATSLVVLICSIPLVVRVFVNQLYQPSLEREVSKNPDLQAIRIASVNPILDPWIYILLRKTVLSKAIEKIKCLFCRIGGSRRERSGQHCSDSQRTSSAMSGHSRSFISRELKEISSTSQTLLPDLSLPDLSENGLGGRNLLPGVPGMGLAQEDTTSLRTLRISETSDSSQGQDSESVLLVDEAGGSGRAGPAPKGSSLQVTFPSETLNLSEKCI

[12] = Elimination half life in Beagle dog at 1 mg/kg, iv and 4 mg/kg, po; settings: in vivo, read-out: beta t1/2 (converted)
[13] = target: T1, Prostaglandin D2 receptor (Homo sapiens, UniProt Q13258); test: Displacement of [3H]PGD2 from human Prostanoid DP1 receptor expressed in HEK293-EBNA cells after 60 mins by scintillation counting; format: cell-based
T1 sequence (Q13258 whole entry): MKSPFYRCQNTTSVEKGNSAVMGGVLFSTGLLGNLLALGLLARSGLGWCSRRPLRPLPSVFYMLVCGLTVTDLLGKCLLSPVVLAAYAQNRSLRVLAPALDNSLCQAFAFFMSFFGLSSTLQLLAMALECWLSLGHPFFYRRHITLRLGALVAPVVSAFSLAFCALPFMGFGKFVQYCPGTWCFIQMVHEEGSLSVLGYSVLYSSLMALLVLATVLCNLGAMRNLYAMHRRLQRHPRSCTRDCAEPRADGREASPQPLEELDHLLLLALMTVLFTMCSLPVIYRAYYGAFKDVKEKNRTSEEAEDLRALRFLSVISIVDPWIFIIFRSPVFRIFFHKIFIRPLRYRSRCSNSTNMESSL

[14] = Bioavailability in Sprague-Dawley rat at 5 mg/kg, iv and 20 mg/kg, po; format: ADME, organism-based; settings: in vivo; in short: as §1
Rattus norvegicus [15] = test: Antiinflammatory activity in rat assessed as inhibition of complete Freund's adjuvant-induced paw swelling administered daily once 9 days after adjuvant challenge measured on day 18; format: functional; settings: read-out: ED50; in short: as §2

SMILES: O=C(O)c1ccc(C2(NC(=O)c3cccc4ccn(Cc5ccc(C(F)(F)F)cc5)c34)CC2)cc1
- half-life [1]: 4.6 h
- AUC(0-t) at 24 h [2]: 150 µM·h
- Ki (Prostacyclin receptor): > 22000 nM
- Vd [3]: 0.8 L/kg
- concentration at 2 h [4]: 28 nM
- Ki [5]: 6400 nM
- ED100 (Rattus norvegicus [6]): 0.025 mg/kg/day
- clearance [7]: 3.7 mL/min/kg
- Stability (Hepatocyte [8]): Stable
- Activity (Hepatocyte [9]): 50 pmolequiv/mg
- Vd [10]: 1 L/kg
- F (Canis familiaris): 74%
- Ki [11]: 0.34 nM
- half-life [12]: 2.6 h
- Ki [13]: 1650 nM
- bioavailability [14]: 86%
- ED50 (Rattus norvegicus [15]): 0.004 mg/kg/day
